These results are taken from the RNAGym collection of RNA variant scans (doi:10.1038/nmeth.2970).

A word on the Kd: it is a measure of binding affinity in units of concentration.

B1: NELF-E aptamer (parent)
chain: CCCAACGACUGCCGAGCGAGAUUACGCUUGAGCGCCCCACUGAGGAUGCCCACGGGCGAUUGGGGCACGG

The variants in this data set derive from B1. Description: HiTS-RAP. The following applies: with NELF-E (Drosophila). In outline: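 Aptamer DNA templates bearing a T7 promoter and a ter site were sequenced on an Illumina GAIIx flowcell. T7 RNA polymerase then transcribed them in situ, and GST-Tus halted transcription over 30 minutes at 37°C. After a 30-minute room-temperature equilibration with NELF-E-mOrange at 0.064 to 1000 nM in HEPES binding buffer, clusters were imaged, using only the first binding curve. Intensities normalised to sequencing intensity were averaged per sequence and fitted with weighted Hill fits to give Kd, retaining only fits whose variance stayed under 1,000,000.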
Regarding CCCAACGACUGCCGAGCGAGAGUACGCUUGAGCGCACCACUGAGGAUGCCCACGGGCGAUUGGGGCACGG [U22G C36A], the Kd amounted to 10.1 nM.
For CCCAACGACUGCCGAGCGAGAGUACGCUUGAGCGCUCCACUGAGGAUGCCCACGGGCGAUUGGGGCACGG [U22G C36U], the Kd stood at 6.89 nM.
Take CCCAACGACUGCCGAGCGAGAGUACGCUUGAGCGCGCCACUGAGGAUGCCCACGGGCGAUUGGGGCACGG [U22G C36G]: the Kd stood at 7.35 nM.
For the variant CCCAACGACUGCCGAGCGAGAGUACGCUUGAGCGCCCCACUGAGGAUGUCCACGGGCGAUUGGGGCACGG [U22G C49U], the Kd is 24.7 nM.
The result for CCCAACGACUGCCGAGCGAGAGUACUCUUGAGCGCCCCACUGAGGAUGCCCACGGGCGAUUGGGGCACGG [U22G G26U] reads 4.84 nM.
The result for CCCAACGACUGCCGAGCGAGAGUACACUUGAGCGCCCCACUGAGGAUGCCCACGGGCGAUUGGGGCACGG [U22G G26A] reads 5.64 nM; that for CCCAACGACUGCCGAGCGAGAGUACGCUUGAGCGCCCCACUGAGGAUGCCCACGUGCGAUUGGGGCACGG [U22G G55U], 7.97 nM.
The result for CCCAACGACUGCCGAGCGAGAGUACGCUUGAGCGCCCCACUGAGGAUGCCCACGCGCGAUUGGGGCACGG [U22G G55C] reads 7.26 nM; that for CCCAACGACUGCCGAGCGAGAGUACGCUUGAGCGCCCCACUGAGGAUGCCCACGAGCGAUUGGGGCACGG [U22G G55A], 8.23 nM.
Regarding CCCAACGACUGCCGAGCGAGAGUACGCUUGAGCGCCCUACUGAGGAUGCCCACGGGCGAUUGGGGCACGG [U22G C38U], the Kd came to 8.32 nM.
To CCCAACGACUGCCGAGCGAGAGUACGCUUGAGGGCCCCACUGAGGAUGCCCACGGGCGAUUGGGGCACGG [U22G C33G] belongs 6.1 nM; to CCCAACGACUGCCGAGCGAGAGUACGCUUGAGUGCCCCACUGAGGAUGCCCACGGGCGAUUGGGGCACGG [U22G C33U], 5.57 nM; to CCCAACGACUGCCGAGCGAGAGUACGCUUGAGCGCCCCACUGAGGAUGCCCACGGGCGAUUAGGGCACGG [U22G G62A], 18.2 nM.
The result for CCCAACGACUGCCGAGCGAGAGUACGCUUGAGCGCCCCACUGAGGAUGCCCACGGGCGAUUUGGGCACGG [U22G G62U] reads 10.4 nM; that for CCCAACGACUGCCGAGCGAGAGUACGCUUGAGCGCCCCACUGAGGAUGCCCAAGGGCGAUUGGGGCACGG [U22G C53A], 4.91 nM; that for CCCAACGACUGCCGAGCGAGAGUACGCUUGAGCGCCCCACUGAGGAUGCCCAUGGGCGAUUGGGGCACGG [U22G C53U], 4.04 nM.
Turning to CCCAACGACUGCCGAGCGAGAGUACGCUUGAGCGCCCCACUGAGGAUGCCCACGGGUGAUUGGGGCACGG [U22G C57U], the Kd was determined as 6.19 nM.
The result for CCCAACGACUGCCGAGCGAGAGUACGCUUGAGCGACCCACUGAGGAUGCCCACGGGCGAUUGGGGCACGG [U22G C35A] reads 7.18 nM; that for CCCAACGACUGCCGAGCGAGAGUACGCUUGAGCGGCCCACUGAGGAUGCCCACGGGCGAUUGGGGCACGG [U22G C35G], 6.38 nM.
To CCCAACGACUGCCGAGCGAGAGUACGCUUGAGCGUCCCACUGAGGAUGCCCACGGGCGAUUGGGGCACGG [U22G C35U] belongs 11.6 nM; to CCCAACGACUGCCGAGCGAGAGUACGCUUGAGCGCCGCACUGAGGAUGCCCACGGGCGAUUGGGGCACGG [U22G C37G], 7.01 nM; to CCCAACGACUGCCGAGCGAGAGUACGCUUGAGCGCCACACUGAGGAUGCCCACGGGCGAUUGGGGCACGG [U22G C37A], 14.6 nM.
Consider CCCAACGACUGCCGAGCGAGAGUACGCUUGAGCGCCUCACUGAGGAUGCCCACGGGCGAUUGGGGCACGG [U22G C37U], for which the Kd was found to be 12.7 nM.
The result for CCCAACGACUGCCGAGCGAGAGUACGCUUGAGCGCCCCAGUGAGGAUGCCCACGGGCGAUUGGGGCACGG [U22G C40G] reads 6.42 nM; that for CCCAACGACUGCCGAGCGAGAGUACGCUUGAGCGCCCCAUUGAGGAUGCCCACGGGCGAUUGGGGCACGG [U22G C40U], 82.8 nM; that for CCCAACGACUGCCGAGCGAGAGUACGCUUAAGCGCCCCACUGAGGAUGCCCACGGGCGAUUGGGGCACGG [U22G G30A], 5.32 nM.
The result for CCCAACGACUGCCGAGCGAGAGUACGCUUUAGCGCCCCACUGAGGAUGCCCACGGGCGAUUGGGGCACGG [U22G G30U] reads 6.56 nM; that for CCCAACGACUGCCGAGCGAGAGUACGCUUGAGCGCCCCACUGAGGAUGCCCACGGGCGAUUGGGGCUCGG [U22G A67U], 7.3 nM.
CCCAACGACUGCCGAGCGAGAGUACGCUUGAGCGCCCCACUGAGGAUGCCCACGGGCGAUUGGGGCGCGG [U22G A67G]: the Kd amounted to 5.48 nM.
The result for CCCAACGACUGCCGAGCGAGAGUACGCUUGAGCGCCCCACUGAGGAUGCCCACGGGCGAUUGGGACACGG [U22G G65A] reads 5.12 nM; that for CCCAACGACUGCCGAGCGAGAGUACGCUUGAGCGCCCCACUGAGGAUGCCCACGGGCGAUUGGGCCACGG [U22G G65C], 13.4 nM.
For CCCAACGACUGCCGAGCGAGAGUACGCUUGAGCGCCCCACUGAGGAUGCCCACGGGCGAUUGGGUCACGG [U22G G65U], the Kd is 6.22 nM.
To CCCAACGACUGCCGAGCGAGAGUACGCUUGAGCGCCCCACUGAAGAUGCCCACGGGCGAUUGGGGCACGG [U22G G44A] belongs 17.5 nM; to CCCAACGACUGCCGAGCGAGAGUACGCUUGAGCGCCCCACUGAUGAUGCCCACGGGCGAUUGGGGCACGG [U22G G44U], 17.2 nM; to CCCAACGACUGCCGAGCGAGAGUACGCUUGAGCGCCCCACUGAGGAUGCACACGGGCGAUUGGGGCACGG [U22G C50A], 19.3 nM.
To CCCAACGACUGCCGAGCGAGAGUACGCUUGAGCGCCCCACUGAGGAUGCUCACGGGCGAUUGGGGCACGG [U22G C50U] belongs 12.9 nM; to CCCAACGACUGCCGAGCGAGAGUACGCUUGAGCGCCCCACUGAGGAUGCGCACGGGCGAUUGGGGCACGG [U22G C50G], 7.97 nM.
With CCCAACGACUGCCGAGCGAGAGUACGCUUGAGCGCCCCACUGAGGAUGCCCACAGGCGAUUGGGGCACGG [U22G G54A], the dissociation constant Kd is 12.1 nM.
